Our source for the inhibition, IC50 and Activity values is ChEMBL document CHEMBL3421617, “Synthesis of selenazolopyridine derivatives with capability to induce apoptosis in human breast carcinoma MCF-7 cells through scavenge of intracellular ROS” (Eur J Med Chem, 2015).

Structures are written as SMILES. Calls of active or inactive are those of the source. The rule behind the calls is not given here.

Series [1] relates to MCF7. The series is described as follows: Cytotoxicity against human MCF7 cells assessed as cell viability after 72 hrs by MTT assay. The class given is functional, cell-based. The note with it: for IC50: MCF7, 72 h. In a few lines:
(§1)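 Cells obtained from ATCC; human normal liver L02 included as the non-cancer line. Cells treated with various concentrations for 72 h. Viability read by MTT assay and IC50 values calculated from the concentration series.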
For orientation: Tetrazolium dyes change colour on reduction, which living cells bring about.

A further series concerns HepG2. Briefly: Cytotoxicity against human HepG2 cells assessed as cell viability after 72 hrs by MTT assay. It is filed as functional, cell-based. The note with it: HepG2, 72 h. In a few lines: as §1
Series [2] in a line: Cytotoxicity against human L02 cells assessed as cell viability after 72 hrs by MTT assay. The class given is cell-based. The note with it: L02, 72 h. In a few lines: as §1
Series [3] deals with MCF7. Briefly: Cell cycle arrest in human MCF7 cells assessed as cells at Sub-G1 phase at 20 uM by flow cytometry (reference value: 3.3%). The class given is functional. On the technique in general: Flow cytometry measures light scatter and fluorescence of single cells or particles in a stream.
Series [4] has as its system MCF7. Briefly: Cell cycle arrest in human MCF7 cells assessed as cells at G0/G1 phase at 20 uM by flow cytometry (reference value: 41.9%). The class given is functional.
Series [5] concerns MCF7. The series is described as follows: Cell cycle arrest in human MCF7 cells assessed as cells at S phase at 20 uM by flow cytometry (reference value: 16.6%). It is filed as functional.
The subject of series [6] is MCF7. Briefly: Cell cycle arrest in human MCF7 cells assessed as cells at G2/M phase at 20 uM by flow cytometry (reference value: 41.5%). It is filed as functional.
The test system of series [7] is MCF7. The series is described as follows: Cell cycle arrest in human MCF7 cells assessed as cells at Sub-G1 phase at 30 uM by flow cytometry (reference value: 3.3%). It is filed as functional.
Series [8] concerns MCF7. The series is described as follows: Cell cycle arrest in human MCF7 cells assessed as cells at G0/G1 phase at 30 uM by flow cytometry (reference value: 41.9%). The class given is functional.
The subject of series [9] is MCF7. Briefly: Cell cycle arrest in human MCF7 cells assessed as cells at S phase at 30 uM by flow cytometry (reference value: 16.6%). It is filed as functional.
The test system of series [10] is MCF7. The series is described as follows: Cell cycle arrest in human MCF7 cells assessed as cells at G2/M phase at 30 uM by flow cytometry (reference value: 41.5%). It is filed as functional.
The subject of series [11] is MCF7. The series is described as follows: Cell cycle arrest in human MCF7 cells assessed as cells at Sub-G1 phase at 40 uM by flow cytometry (reference value: 3.3%). The class given is functional.
In series [12] the test system is MCF7. Briefly: Cell cycle arrest in human MCF7 cells assessed as cells at G0/G1 phase at 40 uM by flow cytometry (reference value: 41.9%). The class given is functional.
The subject of series [13] is MCF7. The series is described as follows: Cell cycle arrest in human MCF7 cells assessed as cells at S phase at 40 uM by flow cytometry (reference value: 16.6%). The class given is functional.
Series [14] deals with MCF7. The series is described as follows: Cell cycle arrest in human MCF7 cells assessed as cells at G2/M phase at 40 uM by flow cytometry (reference value: 41.5%). It is filed as functional.
Series [15] concerns MCF7. Briefly: Cell cycle arrest in human MCF7 cells assessed as cells at Sub-G1 phase by flow cytometry. The class given is functional, cell-based.
In series [16] the test system is MCF7. The series is described as follows: Inhibition of intracellular ROS production in human MCF7 cells assessed as decrease in DHE fluorescence intensity after 30 mins. The class given is functional, cell-based. In a few lines: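 MCF-7 cells loaded with 10 µM DHE in PBS for 30 min, then exposed to different concentrations of compound. Intracellular ROS followed as DHE fluorescence on a microplate reader, excitation 300 nm and emission 610 nm, over 30 min.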

For series [17], the system named is MCF7. The series is described as follows: Inhibition of intracellular ROS production in human MCF7 cells assessed as decrease in DHE fluorescence intensity at 80 uM after 30 mins by fluorescence microscopy. The class given is functional, cell-based. In a few lines: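 Cells loaded with DHE (10 µM) in a culture dish at 37 °C for 30 min, then treated at 80 µM. Imaged at once by fluorescence microscopy, with red DHE fluorescence followed for 30 min.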

A short description of series [18]: Antioxidant activity assessed as ABTS radical scavenging activity. The class given is physicochemical. The note with it: TDE = time-dependent effect.
Series [19] is described as follows: Antioxidant activity assessed as DPPH free radical scavenging activity. The note with it: TDE = time-dependent effect. It is filed as physicochemical. On the technique in general: The DPPH test is a chemical assay of radical scavenging.

By IC50 is commonly meant the concentration at which inhibition is half-maximal. With `c1ccc(Nc2nc3cccnc3[se]2)cc1`, the inhibition entry in the series with MCF7 [1] and with MCF7 [16] was “Dose-dependent effect” each time. Besides, the IC50 was found to be 22.5 µM in the series on MCF7 [1], 57.1 µM in the series with HepG2 and 164 µM in series [2]. The Activity is 27.1% in the series with MCF7 [3]; 58.2% with MCF7 [4]; 34.3% with MCF7 [5]; 7.5% in the series with MCF7 [6]; 36.7% with MCF7 [7]; 50.5% with MCF7 [8]. For the same compound, the Activity with MCF7 [9] is recorded as 22.3%; in the series on MCF7 [10], 20.3%; with MCF7 [11] it was 58.3%; in the series with MCF7 [12], 50.8%; in the series on MCF7 [13], 25.8%; in the series with MCF7 [14], 13.4%. Also, the Activity entry in the series with MCF7 [15] was “Dose-dependent effect”; in [18], “tde”; in series [19], “tde”. For the same compound, in the series with MCF7 [17], the inhibition entry is “Active”.

Consider `Cc1cccc(Nc2nc3cccnc3[se]2)c1`, for which the figures for the IC50 (with MCF7 [1]; in the series with HepG2; in series [2]) were 56.4 µM, 56.7 µM and 54.3 µM, respectively.

As to `Clc1ccccc1Nc1nc2cccnc2[se]1`, the IC50 in the series on MCF7 [1] was found to be 43.3 µM; with HepG2 it was 181 µM; in series [2], 84.6 µM.

With `Cc1ccc(Nc2nc3cccnc3[se]2)cc1`, the IC50 with MCF7 [1] amounted to 91.5 µM; in the series with HepG2 it was 235 µM; in [2] it was 207 µM.

For `Cc1ccccc1Nc1nc2cccnc2[se]1`, the figures for the IC50 (with MCF7 [1]; with HepG2; in series [2]) were 52.5 µM, 507 µM and 121 µM, respectively.

`Brc1ccccc1Nc1nc2cccnc2[se]1`: the IC50 in the series with MCF7 [1] stood at 185 µM; in the series on HepG2, 74.2 µM; in series [2] it was 169 µM.

Regarding `Cc1ccc(Nc2nc3cccnc3[se]2)cc1C`, the IC50 was found to be 202 µM in the series with MCF7 [1], 145 µM in the series with HepG2 and 182 µM in [2].
